Reference: ChEMBL document CHEMBL2311348, “The extremo-α-carbonic anhydrase (CA) from Sulfurihydrogenibium azorense, the fastest CA known, is highly activated by amino acids and amines” (Bioorg Med Chem Lett, 2013)

Assays:
[1] = system: Sulfurihydrogenibium yellowstonense; assay: Activation of Sulfurihydrogenibium yellowstonense recombinant CA by stopped flow CO2 hydrase method
[2] = system: Sulfurihydrogenibium azorense; assay: Activation of Sulfurihydrogenibium azorense recombinant alpha carbonic anhydrase by stopped flow CO2 hydrase method
Procedure, shortened: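 Full-length recombinant enzyme in a stopped-flow CO2 hydration assay at 25 °C: 0.2 mM phenol red read at its absorbance maximum, 10 mM Hepes pH 7.5, 0.1 M NaClO4, 10 s traces, CO2 1.7–17 mM. Activators were diluted from 10 mM water stocks down to 0.001 µM and preincubated with enzyme for 15 min at room temperature. Uncatalyzed rates were subtracted. kcat was measured at 10 µM activator. KA came from a steady-state equation, mean of ≥3 determinations.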

| Compound | KA [1] [µM] | KA [2] [µM] |
| --- | --- | --- |
| N[C@H](Cc1c[nH]c2ccccc12)C(=O)O | 0.002 | 0.003 |
| N[C@@H](Cc1ccc(O)cc1)C(=O)O | 0.001 | 0.052 |
| N[C@@H](Cc1ccc(O)c(O)c1)C(=O)O | 0.09 | 0.004 |
| N[C@H](Cc1c[nH]cn1)C(=O)O | 0.012 | 0.09 |
| NCCc1c[nH]c2ccc(O)cc12 | 0.021 | 0.007 |
| NCCc1ccc(O)c(O)c1 | 0.037 | 0.011 |
| N[C@@H](Cc1c[nH]cn1)C(=O)O | 0.11 | 0.071 |
| N[C@H](Cc1ccc(O)cc1)C(=O)O | 0.83 | 0.11 |
| NCCN1CCNCC1 | 0.09 | 0.076 |
| NCCc1c[nH]cn1 | 0.08 | 0.1 |
| N[C@@H](Cc1c[nH]c2ccccc12)C(=O)O | 0.007 | 0.023 |
| CNC[C@@H](O)c1ccc(O)c(O)c1 | 0.68 | 0.074 |
| N[C@H](Cc1ccc(O)c(O)c1)C(=O)O | 0.43 | 0.89 |
| NCCc1ccccn1 | 0.33 | 0.34 |
| NCCN1CCOCC1 | 0.1 | 1.15 |
| Nc1ccc(C[C@H](N)C(=O)O)cc1 | 0.97 | 0.09 |
| NCc1ccccn1 | 0.1 | 0.081 |
